The text below walks through data of ChEMBL document CHEMBL1142939, “Neopeltolide, a macrolide from a lithistid sponge of the family Neopeltidae” (J Nat Prod, 2007).

For data set [1], the system named is Candida albicans. The data set is described as follows: Antifungal activity against Candida albicans ATCC 44506 at 25 ug/disk by agar diffusion assay. Conditions: read-out: IZ; call rule not given here. It counts as functional. The essentials:
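Sabouraud dextrose agar plates seeded with 10^5/mL C. albicans. Disks loaded with 25 µg compound, dried and placed on the agar. Incubated 37 °C for 24 h, then the growth-inhibition zone was measured. A nystatin disk (100 IU) ran on the same plate as control.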

Data set [2] relates to Candida albicans. Description: Antifungal activity against Candida albicans ATCC 44506 by broth dilution assay. It counts as functional. Put shortly:
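Broth microdilution in 96-well plates, seeded at 10^3 cells/mL. Compound tested as 2-fold dilutions from 5 to 0.4 µg/mL. Incubated 37 °C for 24 h. MIC taken as the lowest concentration completely inhibiting growth. 5-Fluorocytosine served as antifungal control.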

The test system of data set [3] is A549. Description: Cytotoxicity against human A549 cells ATCC CCL-185 by MTT assay. It counts as cell-based. Put shortly: (§1)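 MTT cell proliferation assay following previously described protocols. Each sample assayed at least three times to derive the final IC50.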
Data set [4] is described as follows: Cytotoxicity against human NCI-ADR-RES cells by MTT assay. In kind it is cell-based. Put shortly: as §1
Data set [5] in a line: Cytotoxicity against mouse NCI-P388 cells by MTT assay. In kind it is cell-based. Put shortly: as §1
The nature of data set [6]: Cytotoxicity against p53 mutated PANC1 cells ATCC CRL1469 by MTT assay. Conditions: human, panc-1. It counts as cell-based. The essentials:
as §1

The test system of another data set is DLD-1. Description: Cytotoxicity against p53 mutated NCI-DLD1 cells by MTT assay. In kind it is cell-based. To be noted: human. The essentials:
as §1

Data set [7] concerns A549. The data set is described as follows: Cell cycle arrest in A549 cells by accumulation at G1 phase at 100 nM. In kind it is functional, Homo sapiens.
Data set [8] has as its system A549. Description: Cell cycle arrest in A549 cells by accumulation at S phase at 100 nM. It counts as functional, Homo sapiens.
For data set [9], the system named is A549. The data set is described as follows: Cell cycle arrest in A549 cells by accumulation at G2/M phase at 100 nM. In kind it is functional, Homo sapiens.
Data set [10] deals with A549. The data set is described as follows: Cell cycle arrest in A549 cells by accumulation at G1 phase at 10 nM. It counts as functional, Homo sapiens.
The subject of data set [11] is A549. Description: Cell cycle arrest in A549 cells by accumulation at S phase at 10 nM. In kind it is functional, Homo sapiens.
Data set [12] deals with A549. The data set is described as follows: Cell cycle arrest in A549 cells by accumulation at G2/M phase at 10 nM. It counts as functional, Homo sapiens.
In data set [13] the test system is A549. Description: Cell cycle arrest in A549 cells by accumulation at G1 phase at 1 nM. In kind it is functional, Homo sapiens.
Data set [14] has as its system A549. Description: Cell cycle arrest in A549 cells by accumulation at S phase at 1 nM. It counts as functional, Homo sapiens.
In data set [15] the test system is A549. Description: Cell cycle arrest in A549 cells by accumulation at G2/M phase at 1 nM. In kind it is functional, Homo sapiens.
The subject of data set [16] is A549. The data set is described as follows: Cell cycle arrest in A549 cells by accumulation at G1 phase at 0.1 nM. It counts as functional, Homo sapiens.
The test system of data set [17] is A549. The data set is described as follows: Cell cycle arrest in A549 cells by accumulation at S phase at 0.1 nM. In kind it is functional, Homo sapiens.
For data set [18], the system named is A549. The data set is described as follows: Cell cycle arrest in A549 cells by accumulation at G2/M phase at 0.1 nM. It counts as functional, Homo sapiens.

Converted amounts (≈) assume the structure as drawn.

As for `CCC[C@@H]1C[C@H](OC)C[C@H](C)C[C@@H]2C[C@@H](OC(=O)/C=C\CCc3coc(/C=C\CNC(=O)OC)n3)C[C@H](CC(=O)O1)O2` [NEOPELTOLIDE], the zone of inhibition at 25 µg/disc in the data set with Candida albicans [1] came out at 17 mm. This compound had a minimum inhibitory concentration (MIC) in the data set with Candida albicans [2] of 0.625 µg/mL (≈ 1.06 µM). Further, the half-inhibitory concentration (IC50) in the data set with A549 [3] is 1.2 nM; in data set [4], 5.1 nM; in data set [5] it was 0.56 nM. For the same compound, the Activity entry is “Active” in data set [6]; “Active” in the data set on DLD-1; 63.03% with A549 [7]; 22.02% with A549 [8]; 14.95% in the data set with A549 [9]; 59.66% in the data set with A549 [10]. Moreover, the Activity with A549 [11] is 30.27%; in the data set on A549 [12], 10.07%; in the data set on A549 [13] it was 46.11%; in the data set with A549 [14], 39.95%; in the data set on A549 [15] it was 13.94%; in the data set on A549 [16], 46.4%. Also, the Activity stood at 40.01% in the data set with A549 [17] and 13.59% in the data set on A549 [18].

Turning to `CC(=O)O[C@H]1C(=O)[C@@]2(C)[C@H]([C@H](OC(=O)c3ccccc3)[C@]3(O)C[C@H](OC(=O)[C@H](O)[C@@H](NC(=O)c4ccccc4)c4ccccc4)C(C)=C1C3(C)C)[C@]1(OC(C)=O)CO[C@@H]1C[C@@H]2O` [PACLITAXEL], the Activity was 1.56% in the data set with A549 [7], 0% in the data set with A549 [8] and 98.44% in the data set with A549 [9].
